Bioassay records: PubChem, several laboratories
b-catenin transl = modulators of beta-catenin nuclear translocation; HeLa beta-catenin nuclear translocation, immunofluorescence imaging; nuclear translocation activity, % at 5 µM; 0.3% of 190,000 active;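 active = nuclear translocation activity above 50% at 5 µM, with a well cell count of 50 or more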;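 note: per-cell ratio of nuclear to cytoplasmic median beta-catenin stain intensity; plate controls were DMSO negative control for no effect and GSK-3 inhibitor IX positive control for full effect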
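Assay system: human HeLa cells, native beta-catenin; doses: 5 µM primary, 0.02–20 µM confirmation; incubation: compound treatment 24 h, 37°C, 5% CO2; technique: fluorescence imaging of beta-catenin antibody stain plus DAPI; measure: % activation, nuclear-to-cytoplasmic median beta-catenin signal ratio per cell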
ROMK mod = modulates human ROMK potassium channel activity; P48048; Tet-inducible ROMK, thallium flux fluorescence; actives lie on both sides; B-score at 10 µM; 2% of 130,000 active; AID 1918;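 active = signal ratio slope over the read window, or its plate-corrected B-score, at least 3 SD from the plate mean, either direction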;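 note: B-score of the F/F0 ratio slope over 7 to 12 s after thallium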
Target sequence (P48048 whole entry, looked up): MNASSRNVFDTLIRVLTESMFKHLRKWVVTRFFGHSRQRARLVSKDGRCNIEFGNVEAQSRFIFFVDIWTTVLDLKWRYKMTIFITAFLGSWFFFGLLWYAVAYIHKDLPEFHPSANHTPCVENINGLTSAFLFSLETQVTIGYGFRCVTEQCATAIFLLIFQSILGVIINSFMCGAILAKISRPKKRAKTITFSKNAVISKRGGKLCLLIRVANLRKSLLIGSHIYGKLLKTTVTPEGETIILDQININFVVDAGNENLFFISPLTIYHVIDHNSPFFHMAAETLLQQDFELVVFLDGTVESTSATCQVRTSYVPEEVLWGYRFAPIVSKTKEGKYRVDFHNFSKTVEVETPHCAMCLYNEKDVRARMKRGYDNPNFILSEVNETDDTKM
MT stabilize HCS = stabilizes microtubules in HeLa cells | HeLa tubulin immunostaining HCS, 24 h; share of cells brighter than vehicle mean+2SD | % tubulin-high responders, % at 10 µM | 0.83% of 200,000 active | AID 2205;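 active = plate Z-score above 3 for both tubulin-high and condensed-nucleus cell shares, with cell loss under 80%, at 10 µM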;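 note: anti alpha tubulin signal scored within the nucleus-defined area of each cell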
ROMK retest = human ROMK channel modulation, retest confirmation; AID 1917; shares compounds with ROMK mod; ROMK thallium flux, fluorescence ratio; stronger effect = lower value; normalized thallium flux (F/F0 slope) at 10 µM; 54% of 3,000 active;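 active = Flux at 10 µM at least 3 SD below or above vehicle control mean in one or both replicates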
Active calls of the source: *; ? = inconclusive; nt = not tested or not shown. The list is not random: actives were taken first. Their share in the collection is about 1.9%.

SMILES	b-catenin transl	ROMK mod	MT stabilize HCS	ROMK retest
O=C(Nc1ccc(/C=C/c2nc3ccccc3o2)cc1)c1ccc(F)cc1	nt	nt	3.8	nt
Cc1ccccc1Cc1c(C)nc2c(C(=O)NCc3ccc4c(c3)OCO4)cnn2c1C	0.5	nt	2.5	nt
O=S(=O)(c1ccc(-c2ccon2)s1)N1CCN(c2ccncc2)CC1	-1.3	nt	nt	nt
O=C(c1cccc(F)c1)N1CCN(C(=O)c2cc(-c3ccc(Cl)cc3Cl)on2)CC1	nt	-4.23*	3.4	?
O=C(CSc1ncn[nH]1)N1c2ccccc2Sc2ccccc21	-1.1	nt	nt	nt
CC1(C)CCCC(C)(C)N1CC(O)COCCOc1ccc(Br)cc1 (centres undefined)	-1.8	nt	2.6	nt
NS(=O)(=O)c1ccc(CCNC(=O)COC(=O)CCc2ccccc2)cc1	-4.7	-1.05	5.5	nt
CCc1sc(NC(=O)c2cc3ccccc3oc2=O)nc1-c1cccs1	0.3	0.0557	5.3	nt
O=C(Oc1coc(CSc2ncccn2)cc1=O)c1cccs1	nt	-0.0145	2.5	nt
Cc1cc2c(cc1C)C(c1cccc([N+](=O)[O-])c1)CC(=O)N2 (centres undefined)	nt	nt	2.2	nt
COc1ccc(CN2CCn3nc(C(=O)NC4CC4)cc3C2=O)cc1	-1.2	1.42	3.8	nt
CC(C)(C)C(=O)NCCCc1nc2ccccc2n1CCCOc1ccc(Cl)cc1	2.1	nt	1.7	nt
COc1ccc(NC(=O)CC2C(=O)N(c3ccc(F)cc3)C(=S)N2NC(=O)c2ccc(Cl)cc2)cc1 (centres undefined)	nt	-1.22	1.2	nt
OCCNc1nc(-c2ccccc2)nc2c1oc1ccccc12	-0.8	-0.948	nt	nt
CC(C)Nc1nnc(SC(C)C(=O)NCc2ccc3c(c2)OCO3)s1 (centres undefined)	-1.6	1.74*	2.9	0.0771
Clc1ccc(SCCn2ccnc2)cc1	-7.0	nt	2.3	nt
O=C(NCc1cccnc1)C(=O)C1C(=O)Nc2ccccc21 (centres undefined)	7.8	nt	nt	nt
COc1ccc(C2=NN(C(=O)CCC(=O)O)C(c3cccs3)C2)cc1 (centres undefined)	-0.9	-3.48*	5.6	0.0747
Clc1ccc(C2=NNC(=NCc3ccc4c(c3)OCO4)SC2)cc1	-1.0	nt	4.0	nt
CC1=NN(c2nc(-c3ccc(C)cc3)cs2)C(=O)C1N=Nc1ccc2ccccc2c1 (centres undefined)	0.2	nt	1.3	nt
CCOc1ccccc1NC(=O)CN(c1cc(C)cc(C)c1)S(=O)(=O)c1c(C)noc1C	-2.3	nt	3.0	nt
Cc1ccc(C(=O)N/C(=C\c2ccc(-c3cccc([N+](=O)[O-])c3)o2)C(=O)NC(C)(C)C)cc1	-2.4	nt	3.7	nt
COc1cc(C(O)P(=O)(OCCC(C)C)c2ccc(N(C)C)cc2)cc(OC)c1OC (centres undefined)	0.3	nt	nt	nt
CCOc1ncccc1C(=O)NCc1ccccc1Cl	3.1	-0.192	1.4	nt
COc1ccc(-c2[nH]ncc2-c2ccc3c(c2)OCCO3)c(O)c1	6.6	nt	3.9	nt
SMILES	b-catenin transl	ROMK mod	MT stabilize HCS	ROMK retest
Cc1cccc(N=Cc2cc(Br)cc(Cl)c2O)c1	-1.7	4.06*	2.8	0.115*
COc1ccc(-n2cc(-c3ccccc3)c3c(NN4CCOCC4)ncnc32)cc1	0.1	-2.29	2.1	nt
CN(Cc1ccccc1)Cc1nc2c(c(=O)n(C)c(=O)n2C)n1CCCc1ccccc1	nt	-3.56*	3.4	0.0645*
CCC(=O)c1ccc(OCC(=O)OCC(=O)Nc2sccc2C(N)=O)cc1	-0.7	0.608	1.5	nt
CCOC(=O)c1[nH]c2ccc(Br)cc2c1NC(=O)CCN1CCCC(C)(C)C1	-2.7	-0.73	2.7	nt
Cc1c(Cl)cccc1N(Cc1ccc(C(=O)O)cc1)S(=O)(=O)c1ccccc1	0.1	-0.613	3.5	nt
CN(Cc1ccc(F)cc1)C(=O)COc1ccccc1-c1ccccc1	-1.8	nt	3.3	nt
O=S(=O)(c1ccccc1)c1nc(-c2ccco2)oc1N1CCCCCC1	nt	-2.76*	2.6	0.0716
CCC1CCCCN1C(=O)c1sc2nc(C)nc(N(CC)CC)c2c1C (centres undefined)	0.2	-3.69*	1.0	0.0585*
Clc1ccc(-n2ncc3c(NCCCn4ccnc4)ncnc32)cc1	-3.1	-0.866	1.3	nt
O=C(NC1CCCCC1)[C@H](CSCc1ccccc1)N1Cc2ccccc2C1=O	1.0	-3.42*	4.8	?
C=CCN1C(=O)C(CC(=O)Nc2ccccc2)SC1=Nc1ccc(S(N)(=O)=O)cc1 (centres undefined)	-0.4	nt	2.8	nt
COc1cc(/C=N/NC(=O)c2ccc(O)cc2)ccc1Oc1ccc([N+](=O)[O-])cn1	2.1	-0.82	3.9	nt
O=C(Cn1nc(Cc2cccnc2)c2ccccc2c1=O)Nc1ccccc1F	-0.1	-0.106	nt	nt
Cc1cc(C)c2cc(CN(CCCN(C)C)C(=S)NCc3ccccc3)c(=O)[nH]c2c1	-0.5	-3.67*	4.2	0.0541*
Cc1c(C(=O)OCCOC(C)C)[nH]c2c1C(=O)CC(C)(C)C2	-1.3	nt	5.1	nt
